In assay [1] the test system is Mycobacterium tuberculosis. Briefly: Antimycobacterial activity against Mycobacterium tuberculosis H37Rv ATCC 27294 by BACTEC radiometric respiratory technique. The class given is functional. In short, it runs like this:
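Compounds prepared as DMSO solutions and tested over 256 to 1 µg/ml, with isoniazid and rifampicin as reference drugs.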

The test system of assay [2] is Mycobacterium tuberculosis. Briefly: Ratio of rifampicin MIC to drug MIC for Mycobacterium tuberculosis H37Rv ATCC 27294. The class given is functional.
In assay [3] the test system is Mycobacterium tuberculosis. Kind of assay: Ratio of isoniazid MIC to drug MIC for Mycobacterium tuberculosis H37Rv ATCC 27294. The class given is functional.
For assay [4], the system named is Staphylococcus aureus. Kind of assay: Antibacterial activity against Staphylococcus aureus by broth microdilution method. The class given is functional.
The test system of assay [5] is Klebsiella pneumoniae. Kind of assay: Antibacterial activity against Klebsiella pneumoniae by broth microdilution method. Type of assay: functional. Background: Broth dilution looks for growth in wells or tubes with falling amounts of substance.
Assay [6] relates to Aspergillus flavus. Briefly: Antifungal activity against Aspergillus flavus by broth microdilution method. Type of assay: functional.
In assay [7] the test system is Rhizopus sp. Kind of assay: Antifungal activity against Rhizopus sp. by broth microdilution method.
Assay [8] deals with Candida albicans. Briefly: Antifungal activity against Candida albicans by broth microdilution method. Type of assay: functional.
Assay [9] has as its system Escherichia coli. Briefly: Antibacterial activity against Escherichia coli by broth microdilution method. Type of assay: functional.
Assay [10] relates to Rhizopus. Kind of assay: Ratio of amphotericin B MIC to drug MIC for Rhizopus sp. The class given is functional.
For assay [11], the system named is Staphylococcus aureus. Briefly: Ratio of ciprofloxacin MIC to drug MIC for Staphylococcus aureus. The class given is functional.
Assay [12] deals with Klebsiella pneumoniae. Kind of assay: Ratio of ciprofloxacin MIC to drug MIC for Klebsiella pneumoniae. The class given is functional.

The structures appear in SMILES notation. ≈ marks a conversion by molar mass, not a printed value.

For `NNC(=O)c1ccncc1` [ISONIAZID], it took 0.25 µg/mL (≈ 1.82 µM) to inhibit growth in [1] (MIC).

Regarding `CCOC(=O)Cc1csc(N/N=C2\CC(c3ccc(F)cc3)NC(c3ccc(F)cc3)C2C)n1` (stereo not given), the Ratio in assay [2] was found to be 200; in assay [3], 1.56. The MIC – broadly, the lowest concentration found to suppress growth – in assay [1] came out at 16 µg/mL (≈ 33 µM); in [4], 16 µg/mL (≈ 33 µM); in assay [5], 64 µg/mL (≈ 132 µM); in assay [6], 32 µg/mL (≈ 66 µM); in [7], 16 µg/mL (≈ 33 µM); in assay [8] it was 128 µg/mL (≈ 264 µM). In assay [9], this molecule had an MIC of 32 µg/mL (≈ 66 µM).

Take `CCOC(=O)Cc1csc(N/N=C2\CC(c3ccccc3)N(C)C(c3ccccc3)C2C)n1` (stereo not given): the Ratio in assay [2] turned out to be 200; in assay [3] it was 1.56; in [10] it was 1. The MIC in assay [1] came out at 16 µg/mL (≈ 34.6 µM); in assay [4] it was 16 µg/mL (≈ 34.6 µM); in [5] it was 32 µg/mL (≈ 69.2 µM); in assay [6], 64 µg/mL (≈ 138 µM); in [7], 8 µg/mL (≈ 17.3 µM); in assay [8], 256 µg/mL (≈ 553 µM). This molecule also yielded a minimal inhibitory concentration (MIC) in assay [9] of 128 µg/mL (≈ 277 µM).

Turning to `CCOC(=O)Cc1csc(N/N=C2\CC(c3ccccc3)NC(c3ccccc3)C2CC)n1` (stereo not given), the MIC in [1] is more than 256 µg/mL; in assay [4], 128 µg/mL (≈ 277 µM); in assay [5] it was more than 256 µg/mL; in assay [6], more than 256 µg/mL; in [7], 256 µg/mL (≈ 553 µM); in [8], more than 256 µg/mL. Moreover, the MIC in assay [9] was more than 256 µg/mL.

Regarding `CCOC(=O)Cc1csc(N/N=C2\CC(c3ccc(C)cc3)NC(c3ccc(C)cc3)C2C)n1` (stereo not given), the MIC is more than 256 µg/mL in assay [1]; more than 256 µg/mL in assay [4]; 256 µg/mL (≈ 537 µM) in assay [5]; more than 256 µg/mL in assay [6]; 128 µg/mL (≈ 269 µM) in assay [7]; more than 256 µg/mL in assay [8]. Moreover, 128 µg/mL (≈ 269 µM) was the least that counted as inhibitory in assay [9] (MIC).

With `CCOC(=O)Cc1csc(N/N=C2\CC(c3ccc(Cl)cc3)NC(c3ccc(Cl)cc3)C2C)n1` (stereo not given), the MIC in assay [1] was more than 256 µg/mL; in assay [4] it was 32 µg/mL (≈ 61.8 µM); in assay [5], 128 µg/mL (≈ 247 µM); in assay [6], 64 µg/mL (≈ 124 µM); in assay [7] it was 128 µg/mL (≈ 247 µM); in [8] it was more than 256 µg/mL. Besides, the MIC in [9] is 64 µg/mL (≈ 124 µM).

Turning to `CC1/C(=N/N=C2\NC(=O)CS2)CC(c2ccc(Cl)cc2)NC1c1ccc(Cl)cc1` (stereo not given), the Ratio in assay [2] worked out at 200; in assay [3], 1.56. Also, the MIC was 16 µg/mL (≈ 35.8 µM) in [1]; 8 µg/mL (≈ 17.9 µM) in assay [4]; 128 µg/mL (≈ 286 µM) in assay [5]; 128 µg/mL (≈ 286 µM) in [6]; 256 µg/mL (≈ 572 µM) in assay [7]; 128 µg/mL (≈ 286 µM) in [8]. This molecule came in with an MIC in assay [9] of 128 µg/mL (≈ 286 µM).

Turning to `CC1/C(=N/N=C2\NC(=O)CS2)CC(c2ccc(F)cc2)NC1c1ccc(F)cc1` (stereo not given), the Ratio is 1 in assay [11], 25 in [2], 2 in [12] and 0.19 in [3]. The MIC in [1] was determined as 128 µg/mL (≈ 309 µM); in [4] it was 4 µg/mL (≈ 9.65 µM); in assay [5], 4 µg/mL (≈ 9.65 µM); in assay [6], 8 µg/mL (≈ 19.3 µM); in [7] it was 16 µg/mL (≈ 38.6 µM); in assay [8], 16 µg/mL (≈ 38.6 µM). Inhibition of growth in assay [9] (MIC) required 32 µg/mL (≈ 77.2 µM).

`CC1/C(=N/N=C2\NC(=O)CS2)CC(c2ccc(Br)cc2)NC1c1ccc(Br)cc1` (stereo not given): the Ratio in [2] came out at 200; in assay [3] it was 1.56. Besides, the minimum inhibitory concentration (MIC) in assay [1] came out at 16 µg/mL (≈ 29.8 µM); in [4], 8 µg/mL (≈ 14.9 µM); in assay [5] it was 8 µg/mL (≈ 14.9 µM); in [6], 32 µg/mL (≈ 59.7 µM); in [7], 16 µg/mL (≈ 29.8 µM); in assay [8] it was 64 µg/mL (≈ 119 µM). In assay [9], this molecule gave an MIC of 16 µg/mL (≈ 29.8 µM).

As to `Cc1ccc(C2C/C(=N\N=C3/NC(=O)CS3)C(C)C(c3ccc(C)cc3)N2)cc1` (stereo not given), the values for the Ratio in assay [2] and in [3] were 50 and 0.39, respectively. Further, the MIC is 64 µg/mL (≈ 157 µM) in [1]; 64 µg/mL (≈ 157 µM) in assay [4]; 256 µg/mL (≈ 630 µM) in assay [5]; 128 µg/mL (≈ 315 µM) in assay [6]; 256 µg/mL (≈ 630 µM) in assay [7]; more than 256 µg/mL in assay [8]. Besides, the lowest concentration to inhibit growth in assay [9] (MIC) was 128 µg/mL (≈ 315 µM).

Molecule `CO[C@H]1/C=C/O[C@@]2(C)Oc3c(C)c(O)c4c(O)c(c(/C=N/N5CCN(C)CC5)c(O)c4c3C2=O)NC(=O)/C(C)=C\C=C\[C@H](C)[C@H](O)[C@@H](C)[C@@H](O)[C@@H](C)[C@H](OC(C)=O)[C@@H]1C` [RIFAMPIN] yielded an MIC in assay [1] of 32 µg/mL (≈ 38.9 µM).

`CC1/C(=N/N=C2\NC(=O)CS2)CC(c2ccccc2)NC1c1ccccc1` (stereo not given): the Ratio worked out at 50 in assay [2] and 0.39 in assay [3]. Further, the MIC in [1] was 64 µg/mL (≈ 169 µM); in assay [4], 64 µg/mL (≈ 169 µM); in [5], 64 µg/mL (≈ 169 µM); in [6] it was 64 µg/mL (≈ 169 µM); in assay [7], more than 256 µg/mL; in [8], more than 256 µg/mL. In assay [9], this molecule had an MIC of 256 µg/mL (≈ 676 µM).

For `CCC1/C(=N/N=C2\NC(=O)CS2)CC(c2ccccc2)NC1c1ccccc1` (stereo not given), the minimum inhibitory concentration (MIC) in [1] was more than 256 µg/mL; in [4], 128 µg/mL (≈ 326 µM); in assay [5], more than 256 µg/mL; in [6] it was more than 256 µg/mL; in assay [7], more than 256 µg/mL; in assay [8], 256 µg/mL (≈ 652 µM). Besides, in assay [9], the MIC was more than 256 µg/mL.

Take `CCOC(=O)Cc1csc(N/N=C2\CC(c3ccc(Br)cc3)NC(c3ccc(Br)cc3)C2C)n1` (stereo not given): the MIC is more than 256 µg/mL in assay [1]; 16 µg/mL (≈ 26.4 µM) in assay [4]; 8 µg/mL (≈ 13.2 µM) in assay [5]; 32 µg/mL (≈ 52.8 µM) in assay [6]; 256 µg/mL (≈ 422 µM) in assay [7]; 8 µg/mL (≈ 13.2 µM) in assay [8]. In assay [9], the MIC turned out to be 4 µg/mL (≈ 6.6 µM).

Regarding `CCOC(=O)Cc1csc(N/N=C2\CC(c3ccc(OC)cc3)NC(c3ccc(OC)cc3)C2C)n1` (stereo not given), the Ratio in assay [2] is listed as 200; in [3], 1.56. Further, the MIC in assay [1] is 16 µg/mL (≈ 31.5 µM); in [4], 64 µg/mL (≈ 126 µM); in assay [5], 256 µg/mL (≈ 503 µM); in assay [6], more than 256 µg/mL; in [7], 256 µg/mL (≈ 503 µM); in assay [8], more than 256 µg/mL. This molecule came in with a minimal inhibitory concentration (MIC) in [9] of 128 µg/mL (≈ 252 µM).

With `CC1/C(=N/N=C2\NC(=O)CS2)CC(c2ccccc2)N(C)C1c1ccccc1` (stereo not given), the figures for the Ratio in assay [2], in assay [3] and in assay [10] were 200, 1.56 and 1, respectively. Further, the MIC in assay [1] came to 16 µg/mL (≈ 40.8 µM); in [4], 16 µg/mL (≈ 40.8 µM); in assay [5] it was 64 µg/mL (≈ 163 µM); in assay [6] it was 64 µg/mL (≈ 163 µM); in assay [7], 8 µg/mL (≈ 20.4 µM); in assay [8], 64 µg/mL (≈ 163 µM). The same molecule gave an MIC in assay [9] of 128 µg/mL (≈ 326 µM).

Consider `CCOC(=O)Cc1csc(N/N=C2\CC(c3ccccc3)NC(c3ccccc3)C2C)n1` (stereo not given), for which the Ratio in [2] worked out at 50; in assay [3], 0.39. Also, the MIC in assay [1] is 64 µg/mL (≈ 143 µM); in [4] it was more than 256 µg/mL; in assay [5] it was more than 256 µg/mL; in assay [6], 256 µg/mL (≈ 571 µM); in assay [7], more than 256 µg/mL; in assay [8], more than 256 µg/mL. This molecule returned an MIC in assay [9] of 128 µg/mL (≈ 285 µM).

With `O=C(O)c1cn(C2CC2)c2cc(N3CCNCC3)c(F)cc2c1=O` [CIPROFLOXACIN], the MIC in [4] was found to be 8 µg/mL (≈ 24.1 µM); in assay [5], 16 µg/mL (≈ 48.3 µM).

Consider `C[C@@H]1[C@H](O)[C@@H](C)/C=C/C=C/C=C/C=C/C=C/C=C/C=C/[C@H](O[C@@H]2O[C@H](C)[C@@H](O)[C@H](N)[C@@H]2O)C[C@@H]2O[C@](O)(C[C@@H](O)C[C@@H](O)[C@H](O)CC[C@@H](O)C[C@@H](O)CC(=O)O[C@H]1C)C[C@H](O)[C@H]2C(=O)O` [AMPHOTERICIN B], for which the values for the minimum inhibitory concentration (MIC) in assay [6], in [7] and in assay [8] were 8 µg/mL (≈ 8.66 µM), 16 µg/mL (≈ 17.3 µM) and 8 µg/mL (≈ 8.66 µM), respectively.

For the molecule `COc1ccc(C2C/C(=N\N=C3/NC(=O)CS3)C(C)C(c3ccc(OC)cc3)N2)cc1` (stereo not given), the Ratio in [2] is reported as 100; in assay [3] it was 0.78. Also, the MIC came to 32 µg/mL (≈ 73 µM) in [1]; 32 µg/mL (≈ 73 µM) in assay [4]; 64 µg/mL (≈ 146 µM) in [5]; 128 µg/mL (≈ 292 µM) in [6]; 128 µg/mL (≈ 292 µM) in assay [7]; 64 µg/mL (≈ 146 µM) in assay [8]. In [9], the minimum inhibitory concentration (MIC) is 32 µg/mL (≈ 73 µM).

The record behind these values is ChEMBL document CHEMBL1154090, “Synthesis, spectral and biological evaluation of some new thiazolidinones and thiazoles based on t-3-alkyl-r-2,c-6-diarylpiperidin-4-ones” (2009).
